The values that follow come from article PMC3246390 (Organic & biomolecular chemistry, 2011).

Entries after “also recorded” stand apart in the source; their conditions may differ. Where two headings read alike, the source gives them in different places.

Assay [1] has as its target T1, mouse Vα14Vβ8.2 NKT TCR (glycolipid presented by mouse CD1d) (Mus musculus, UniProt P11609).
T1 sequence (P11609 19-297): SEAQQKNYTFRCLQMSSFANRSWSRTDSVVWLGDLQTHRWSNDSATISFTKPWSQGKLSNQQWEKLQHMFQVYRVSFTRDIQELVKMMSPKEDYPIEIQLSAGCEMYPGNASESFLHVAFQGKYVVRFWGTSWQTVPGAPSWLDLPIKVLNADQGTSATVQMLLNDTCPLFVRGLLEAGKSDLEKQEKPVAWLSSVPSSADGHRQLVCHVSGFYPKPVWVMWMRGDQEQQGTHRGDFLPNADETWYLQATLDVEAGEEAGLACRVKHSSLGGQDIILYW
T1 sequence (P01887 21-119 partner): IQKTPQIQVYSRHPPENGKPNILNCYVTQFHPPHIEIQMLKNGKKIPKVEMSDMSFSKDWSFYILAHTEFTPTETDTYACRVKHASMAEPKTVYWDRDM
T1 sequence (P01849 1-110 partner): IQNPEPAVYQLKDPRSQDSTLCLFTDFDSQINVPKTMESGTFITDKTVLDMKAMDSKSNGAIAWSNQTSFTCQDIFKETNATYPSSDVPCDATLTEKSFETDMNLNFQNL
The assay is classed as binding. To be noted: for Kass / Kdiss: Langmuir 1:1 model; for Kdiss: TCR dissociation from mouse CD1d-glycolipid complex.

Assay [2] concerns mice. To be noted: cited from earlier work.
Assay [3] concerns mice. Type of assay: in vivo. To be noted: 5 µg intraperitoneal; for cytokine secretion (INF-γ and IL-4): IL-4 at 4h and INF-γ at 16h. The gist of the method: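 Each mouse received an intraperitoneal injection of 5 µg glycolipid (6"-modified α-GalCer analogues, galacturonic acid and α-d-fucopyranosyl types). Serum IL-4 was measured at 4 h and serum INF-γ at 16 h after injection.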

Assay [4] concerns mice. To be noted: i.v. administration; cited from earlier work.
Assay [5] deals with lung and breast cancer in mice. To be noted: lung and breast cancer (GSL-1’: mice bearing lung cancer, equal doses); cited from earlier work.
The mark [6] stands for this setting: SPR, TCR binding to mouse CD1d-glycolipid complex.
Where [7] appears, read: read-out: KD(Kdiss/Kass), SPR, TCR binding to mouse CD1d-glycolipid complex.

“1-O-(6-deoxy-α-D-galactopyranosyl)-2-hexacosylamino-octadecane-1,3,4-triol [compound 4]”: the Kass in assay [1] (setting [6]) was 80000 ± 3000 M⁻¹ s⁻¹. Moreover, the Kdiss in assay [1] (SPR) was 0.00526 ± 0.00029 s⁻¹. Besides, the Kd in assay [1] (setting [7]) was 64.8 ± 6 nM. Also, the “IFN-γ induction compared to α-GalCer” value with mice [2] is given as “superior to α-GalCer”.
“1-O-(6-deoxy-α-D-galactopyranosyl)-2-hexacosylamino-octadecane-1,3,4-triol [compound 12]” yielded a Kass in assay [1] (setting [6]) of 100000 ± 20000 M⁻¹ s⁻¹. In assay [1] (SPR), this compound yielded a Kdiss of 0.00648 ± 0.0018 s⁻¹. Besides, the Kd in assay [1] (setting [7]) was determined as 74.4 ± 25 nM. Also, the “cytokine secretion (INF-γ and IL-4)” value in the assay on mice [3] (serum) was “weak cytokine secretion; also recorded: low cytokine release”.
Compound “1-O-(α-D-galactopyranosyluronate)-2-hexacosylamino-octadecane-1,3,4-triol [compound 13]” gave a Kass in assay [1] (setting [6]) of 100000 ± 9000 M⁻¹ s⁻¹. In addition, the Kd in assay [1] (setting [7]) was found to be 165 ± 38.3 nM. The “cytokine secretion (INF-γ and IL-4)” value with mice [3] (serum) is reported as “minor cytokine secretion”. Besides, the “secretion of INF-γ compared to α-GalCer” value with mice [4] is “drastically lower secretion of INF-γ”. The “efficacy towards cancer compared to α-GalCer” value in assay [5] is listed as “more effective”.
Turning to `CCCCCCCCCCCCCCCCCCCCCCCCCC(=O)N[C@@H](CO[C@H]1O[C@H](CO)[C@H](O)[C@H](O)[C@H]1O)[C@H](O)[C@H](O)CCCCCCCCCCCCCC` [KRN7000 (1), α-galactosylceramide, reference compound], the Kd in assay [1] worked out at 11.2 ± 0.2 nM. Moreover, in assay [1] (read-out: Kass), the kon was found to be 130000 M⁻¹ s⁻¹. Also, in assay [1] (read-out: Kdiss), the koff was 0.00145 s⁻¹.
In assay [1] (setting [6]), `CCCCCCCCCCCCCCC(O)C(O)C(CO[C@H]1O[C@H](C(=O)O)[C@H](O)[C@H](O)[C@H]1O)NC(=O)CCCCCc1ccccc1` (stereo partly drawn) [compound 14, 1-O-(α-D-galactopyranosyluronate)-2-(6-phenylhexanoyl)amino-octadecane-1,3,4-triol] returned a Kass of 110000 ± 6000 M⁻¹ s⁻¹. Also, the Kdiss in assay [1] (SPR) stood at 0.00811 ± 0.0012 s⁻¹. In assay [1] (setting [7]), the Kd turned out to be 75.3 ± 15.2 nM. The “cytokine secretion (INF-γ and IL-4)” value in the assay on mice [3] (serum) is recorded as “abolishes all activity; also recorded: low cytokine release”.
As to “α-C-GalCer [compound 3, reference compound]”, the Th1/Th2 polarization entry with mice [3] (INF-γ versus IL-4) is given as “no polarization”. In addition, in the assay with mice [3] (serum, measured at 4h), the “IL-4 secretion (Th2 response)” value is given as “strong Th2 response”. Moreover, the INF-γ secretion result with mice [3] (serum, measured at 16h) was “superior INF-γ inducer”.
